Reference: PMC9683076 (Pharmacology Research & Perspectives, 2022)
Where two headings read alike, the source gives them in different places.

Columns and labels:
[1] = format: in vivo, human (healthy adult subjects)
How it was run: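 Single-centre, open-label, two-period study in healthy adults. Everolimus 0.75 mg given as a single dose alone on Period 1 Day 1. Blood concentrations gave Cmax, AUCinf, Tmax (median), C12 and t1/2. Natural-log parameters were compared by repeated-measures analysis.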

[2] = cited from earlier work
[3] = 2 mg single-dose sirolimus with ketoconazole 200 mg BID at steady state; cited from earlier work
[4] = format: in vivo, human (healthy adult subjects); remark: listed apart in the source
[5] = tested on: P-gp; details: cited from earlier work
[6] = digoxin with the 3D regimen; cited from earlier work
[7] = cited from earlier work; remark: listed apart in the source
[8] = everolimus co-administered with the 3D regimen vs alone
[9] = sirolimus 2 mg single dose alone, Period 1 Day 1, N = 11, blood, geometric mean (geometric %CV)
[10] = sirolimus co-administered with the 3D regimen vs alone

## CO[C@H]1C[C@@H]2CC[C@@H](C)[C@@](O)(O2)C(=O)C(=O)N2CCCC[C@H]2C(=O)O[C@H]([C@H](C)C[C@@H]2CC[C@@H](OCCO)[C@H](OC)C2)CC(=O)[C@H](C)/C=C(\C)[C@@H](O)[C@@H](OC)C(=O)[C@H](C)C[C@H](C)/C=C/C=C/C=C/1C [Everolimus, everolimus]
[1]; [8]
  increase in AUCinf: 27 fold
  increase in Cmax: 4.7 fold
  increase in t 1/2: 2.8 fold
[1]; everolimus in the presence of the 3D regimen vs alone
  delay in Tmax: 1 h
[1]; human, blood, 0.75 mg
  AUC(0-inf): 41.9 ng·h/mL
  Cmax: 3.33 ng/mL
  concentration at 12 h: 0.513 ng/mL
[1]; human, blood, 0.75 mg, t 1/2, everolimus 0.75 mg single dose alone, Period 1 Day 1, N = 12, blood, harmonic mean (pseudo-standard deviation)
  half-life: 42 h
[2]; everolimus
  half-life: ~30 h

## CO[C@H]1C[C@@H]2CC[C@@H](C)[C@@](O)(O2)C(=O)C(=O)N2CCCC[C@H]2C(=O)O[C@H]([C@H](C)C[C@@H]2CC[C@@H](O)[C@H](OC)C2)CC(=O)[C@H](C)/C=C(\C)[C@@H](O)[C@@H](OC)C(=O)[C@H](C)C[C@H](C)/C=C/C=C/C=C/1C [Sirolimus, sirolimus]
[3]
  increase in Cmax: 4.3 fold
[4]; human, blood, 2 mg, t 1/2, sirolimus 2 mg single dose alone, Period 1 Day 1, N = 11, blood, harmonic mean (pseudo-standard deviation)
  half-life: 96 h
[4]; human, blood, oral, 2 mg
  AUC(0-inf): 178 ng·h/mL
[4]; [9]
  C24: 1.14 (29) ng/m
  Cmax: 6.66 (33) ng/ml
[4]; sirolimus 2 mg single dose alone, Period 1 Day 1, N = 11, blood, harmonic mean (pseudo-standard deviation)
  t 1/2: 96.3 (15) h
[4]; sirolimus 2 mg single dose alone, Period 1 Day 1, N = 11, blood, median (range)
  Tmax: 2.5 (1.5–4.0) h
[4]; [10]
  increase in dose-normalized AUCinf: 38 fold
  increase in dose-normalized Cmax: 6.4 fold
  increase in t 1/2: 2.6 fold
[4]; sirolimus in the presence of the 3D regimen vs alone
  delay in Tmax: 3.5 h
[2]; sirolimus
  half-life: approximately 62 h

## COc1c(-c2ccc3cc(NS(C)(=O)=O)ccc3c2)cc(-n2ccc(=O)[nH]c2=O)cc1C(C)(C)C [dasabuvir]
[5]
  P-gp inhibition (in vitro data): potential inhibitors of P‐gp

## C[C@H]1O[C@@H](O[C@H]2[C@@H](O)C[C@H](O[C@H]3[C@@H](O)C[C@H](O[C@H]4CC[C@@]5(C)[C@H](CC[C@@H]6[C@@H]5C[C@@H](O)[C@]5(C)[C@@H](C7=CC(=O)OC7)CC[C@]65O)C4)O[C@@H]3C)O[C@@H]2C)C[C@H](O)[C@@H]1O [digoxin]
[6]
  increase in AUC: ≤ 16%
  increase in Cmax: ≤ 16%

## Cc1ncc2n1-c1ccc(Cl)cc1C(c1ccccc1F)=NC2 [midazolam]
[7]; midazolam co-administered with boceprevir
  increase in AUC: 5.3 fold
[7]; midazolam co-administered with tipranavir/ritonavir
  increase in AUC: 26.9 fold

## Cc1cnc(C(=O)N[C@H]2CCCCC/C=C\[C@@H]3C[C@@]3(C(=O)NS(=O)(=O)C3CC3)NC(=O)[C@@H]3C[C@@H](Oc4nc5ccccc5c5ccccc45)CN3C2=O)cn1 [paritaprevir]
[5]
  P-gp inhibition (in vitro data): potential inhibitors of P‐gp

## CC(C)c1nc(CN(C)C(=O)N[C@H](C(=O)N[C@@H](Cc2ccccc2)C[C@H](O)[C@H](Cc2ccccc2)NC(=O)OCc2cncs2)C(C)C)cs1 [ritonavir]
[5]
  P-gp inhibition (in vitro data): potential inhibitors of P‐gp
